# Most compounds without a hit are left out; they make up all but 1.6% or so of the library.
# UHRF1 binding: UHRF1 methylated DNA binding inhibitors, primary screen, counter-screen for MBD2 inhibitor project, biochemical, TR-FRET, human UHRF1, single concentration; UHRF1 binding to methylated oligo; AID 687016, 2013; E3 ubiquitin-protein ligase UHRF1 (Homo sapiens), Q96T88; actives 0.75% (n = 370,000); inhibition, % at 4.4 µM; in the data active means inhibition above about 21%;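 further: UHRF1 SRA domain binding a hemimethylated CpG hairpin DNA probe; 0% = median of test compound wells and 100% = reference inhibitor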
# MBD2 inh: inhibitors of MBD2 binding to methylated DNA, primary screen, biochemical, TR-FRET, DNA-binding domain, human | inhibition, % at 4.4 µM | actives 0.31% (n = 370,000) | AID 686964, 2013 | MBD2 binding to methylated oligonucleotide; in the data active means inhibition above about 13%
# Target sequence (Q9UBB5 whole entry, looked up, the tested form may be a part): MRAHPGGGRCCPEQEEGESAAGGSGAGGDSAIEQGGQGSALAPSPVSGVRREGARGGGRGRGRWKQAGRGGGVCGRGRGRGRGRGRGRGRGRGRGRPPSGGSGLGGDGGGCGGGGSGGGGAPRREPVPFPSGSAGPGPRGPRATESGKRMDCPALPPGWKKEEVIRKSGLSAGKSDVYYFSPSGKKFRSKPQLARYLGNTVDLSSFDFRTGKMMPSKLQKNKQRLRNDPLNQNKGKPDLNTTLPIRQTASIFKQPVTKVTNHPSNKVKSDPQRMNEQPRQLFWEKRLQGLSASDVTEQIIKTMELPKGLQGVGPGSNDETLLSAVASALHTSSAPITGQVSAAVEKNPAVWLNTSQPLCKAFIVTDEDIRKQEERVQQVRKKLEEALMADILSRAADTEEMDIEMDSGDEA
# TDP2 absorb: human TDP2 enzyme inhibitors, primary screen, biochemical, epi absorbance, recombinant enzyme. Tyrosyl-DNA phosphodiesterase 2 (Homo sapiens), O95551. T5PNP hydrolysis, p-nitrophenol absorbance 415 nm. inhibition, % at 12.8 µM. actives 0.34% (n = 370,000);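 active means inhibition above the mean of all tested compounds plus 3 SD, set per campaign, cut at about 25% in these data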;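 further: 0% = DMSO with enzyme and 100% = buffer with substrate but no TDP2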
#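 System – recombinant human TDP2 · Amount – 120 nM TDP2 per well · Buffer or medium – Mg2+-containing Tris-HCl buffer, pH 7.5 · Reagent – T5PNP substrate, 5 mM · Dosing – 12.8 µM single point, 1% DMSO · Incubation – 2 h at 37 °C · Measured by – epi absorbance · Read-out basis – percent inhibition · Benchmarks – high control without enzyme, low control DMSO plus TDP2 · Repeats – singlicate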
# LEDGF integ inh: blockers of LEDGF/p75-dependent integrase strand transfer – biochemical, TR-FRET, high throughput, primary screen. AID 743269, 2014. inhibition, % at 3.7 µM. TR-FRET IN-LEDGF/p75 DNA integration, Eu/Cy5. actives 0.64% (n = 370,000). HIV-1 integrase (with human LEDGF/p75);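 active means inhibition above the screen-wide mean plus 3 SD, cut at about 13% in these data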;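 further: signal is the Cy5 over europium emission ratio at 671 and 618 nm; 0% = plate median of compound wells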
# IN multimer up: HIV-1 IN multimer formation enhancers, counter-screen for LEDGF/p75 integration inhibitor project, biochemical, TR-FRET. shares compounds with LEDGF integ inh. TR-FRET HIV-1 integrase multimerization. activation, % at 7.7 µM. actives 17% (n = 2,000). AID 1053131, 2014; in the data active means activation above about 8.9%
# TR-FRET interf: TR-FRET optical interference artefacts, confirmation, artefact control for LEDGF/p75-dependent integration inhibitor project, biochemical, HIV-1 IN multimerization. shares compounds with LEDGF integ inh. AID 1053135, 2014. TR-FRET optical interference counterscreen. 2,000 tested, under 10 active. inhibition, % at 7.7 µM;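 active means inhibition above the mean over all tested compounds plus 3 SD, which no compound reached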;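 further: 0% = integrase with antibodies and DMSO and 100% = antibodies without integrase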
# LEDGF integ conf: inhibitors of HIV-1 IN-LEDGF/p75 DNA integration, confirmation, biochemical, TR-FRET | TR-FRET LEDGF/p75-dependent HIV-1 integration | inhibition, % at 3.7 µM | shares compounds with LEDGF integ inh | actives 36% (n = 2,000); in the data active means inhibition above about 14%
# An asterisk follows results filed as active; · = not tested or not shown.
SMILES,UHRF1 binding,MBD2 inh,TDP2 absorb,LEDGF integ inh,IN multimer up,TR-FRET interf,LEDGF integ conf
S=C(NCc1ccccc1)NCc1cccc(CNC(=S)NCc2ccccc2)c1,-6,2,-7,44*,1,-7,-11
CCc1cc(=O)oc2cc(C)c(CN3CCCCC3)c(O)c12,7,6,9,13,·,·,·
CC(C)C[C@H]1COc2cc(Br)ccc2S(=O)(=O)N1Cc1cn(CCC2OCCCO2)nn1,-1,2,-2,0,·,·,·
O=C1[C@@H]2Cc3c([nH]c4ccccc34)CN2C(=O)CN1CCCCCO,0,-2,5,96*,0,-1,-5
CCn1c(=O)[nH]c2cc(Cl)c(Cl)cc21,0,1,6,16*,-3,13,-1
COc1ccc(-n2nc(C(=O)O)cc2-c2ccccc2)cc1,1,1,1,29*,1,-4,-5
COc1cccc(CN2C(=O)CCC2(C)C(=O)NC2CCCC2)c1 (configuration not stated),-2,-2,1,22*,0,-2,3
CCCC[C@H]1C2CC(OC(=O)Nc3ccc4c(c3)OCO4)C(C2)[C@H]2CCCCN21 (some centres not stated),-2,3,6,3,·,·,·
N#Cc1ccc(S(=O)(=O)N2CCCc3nc(-c4ccc(F)cc4)ccc32)cc1,0,1,6,0,·,·,·
CC(C)C[C@@H](CNCC(=O)[C@H](C)NC(=O)c1[nH]cnc1C(=O)N[C@@H](C)CN)NC(=O)c1nc[nH]c1C(=O)N[C@@H](CO)C(=O)O,5,-4,12,2,·,·,·
Cc1ccccc1OCCCN1CCOCC1,5,6,0,29*,1,-4,-10
CCOC(=O)CCCNC(=O)OCCCN1CCC2(CCC(c3ccccc3)CC2)C1=O (configuration not stated),-2,-1,-2,-1,·,·,·
Nc1ccc(N2CCN(CCCCN3C(=O)C4CCCN4C3=O)CC2)cc1 (configuration not stated),10,7,15,22*,-2,12,-4
CC(NS(=O)(=O)c1ccc(Br)cc1F)[C@H](O)c1ccccc1 (some centres not stated),-2,4,5,15*,2,-8,-3
CN(C)C(=O)N1CCC(C(=O)NCc2ccc(F)cc2Cl)CC1,-2,-1,-5,-3,·,·,·
COc1ccc(N2C(=O)CSC2c2cccc(F)c2)cc1 (configuration not stated),13,3,6,29*,1,-7,-9
O=C1NC(c2ccc(Br)cc2)c2c(-c3ccccc3)n[nH]c21 (configuration not stated),0,8,-5,-2,·,·,·
COCCCNC(=O)C[C@H]1C[C@@]2(C(=O)OC)C(=C[C@H](C(C)C)O[C@@H]2C2CC2)N(Cc2ccco2)C1=O,0,-5,-10,-1,·,·,·
C=C1CC2C(=O)N(Cc3cc(OC)ccc3OC)C(C(=O)OCC)(C(=O)OCC)C1N2C(=O)OC(C)(C)C (configuration not stated),-2,-4,2,50*,2,-9,-9
COc1ccc(C(C)=O)c2c(O)cccc12,7,0,3,3,·,·,·
Cc1[nH]c2ccccc2c1C(=O)c1c(N)[nH]c(C(=O)c2ccccc2)c1-c1ccc(Cl)cc1,-3,4,0,-1,·,·,·
COCCCN1C(=O)[C@H](CC(=O)NCc2ccc(OC)c(OC)c2)[C@]2(C(=O)OC)CCCCC=C12,-1,-6,6,0,·,·,·
CC(=O)NC1=NC(=O)/C(=C/c2cc(C)n(-c3cccc(C(=O)O)c3)c2C)S1,45*,9,14,31*,14*,-50,5
COc1cc(NC(=O)CN2CCCCCC2)cc(OC)c1,-1,0,2,19*,1,-2,-11
C[C@@H]1C=C(C(=O)NCc2ccccc2)O[C@H](OCc2ccc(CO)cc2)C1,22*,9,23,16*,0,2,1
SMILES,UHRF1 binding,MBD2 inh,TDP2 absorb,LEDGF integ inh,IN multimer up,TR-FRET interf,LEDGF integ conf
CC(C)c1cccc(-c2csc(C(C)(O)c3ccccc3)n2)c1 (configuration not stated),1,1,-3,16*,0,-1,-10
CCOC(=O)C1=NS(=O)(=O)NC(C)=C1,0,-6,-1,16*,0,-1,-1
Cc1c[nH]c2cccc(-c3cccc4ccccc34)c12,1,11,-4,-3,·,·,·
COc1cccc(NC(=O)CN(C)C(=O)Cc2ccc3c(c2)OCCO3)c1,-2,2,-3,92*,-2,8,-2
COc1ccc(-c2c(-c3cc(OC)cc(OC)c3)n(C)c3ccc(-c4ccc(OC)nc4)cc23)cc1,1,3,-6,19*,1,-5,-5
CN(C)CCCNC(=O)C[C@@H]1CC[C@@H]2[C@H](COc3ccc(NC(=O)c4cccc(F)c4)cc3C(=O)N2C)O1,-1,-3,-2,1,·,·,·
COc1ccc(/C=C/C(Cc2cccc(C(C)=O)c2)c2ccc(C)cc2)cc1 (configuration not stated),0,-3,-7,-2,·,·,·
CC(C)c1ccc(C(=O)Nc2cc(Cl)ccc2C(=O)O)cc1,2,0,-16,4,·,·,·
O=c1/c(=C/c2ccco2)sc2n1CN(c1ccccc1)CN=2,-2,-7,-1,17*,2,-8,4
C=CCN=C1NC(CCc2ccccc2)C(C(=O)OC)=C(C)N1Cc1cccc(C(F)(F)F)c1 (configuration not stated),-1,-4,8,-1,·,·,·
O=c1c2cc3cccnc3nc2ncn1CCc1c[nH]c2ccccc12,-2,-8,-1,6,·,·,·
COc1ccc(CN(C)C(=O)CCNS(=O)(=O)c2ccccc2)c(OC)c1,-2,-4,4,23*,0,1,-11
CC(CNc1ccccc1O)C(=O)O (configuration not stated),19,-6,11,23*,11*,-39,-1

# Screening data as filed in PubChem BioAssay.
